In the library only some 4.1% were active in any assay of this set; here they are far more common.
MEKK2 WT-MEK5: modulators of MEK5 binding to wildtype MEKK2, primary screen, biochemical, multiplex bead flow cytometry, Alexa488-MEK5; Mitogen-activated protein kinase kinase kinase 2 (Homo sapiens), Q9Y2U5; Alexa488-MEK5 binding to MEKK2 WT; actives lie on both sides; binding response (% of control), % at 10 µM; 290,000 compounds, 1.1% hits; in the data active = binding response below about 67% or above about 130%; inconclusive = no clear call, values can overlap the other calls; inactive = in between
DNA FID counter-1: compounds displacing fluorescent DNA intercalator, primary screen, artefact control for HCV NS3 helicase inhibitor project, biochemical, FID fluorescence; 290,000 compounds, 0.17% hits; DNA fluorescent intercalator displacement; inhibition, % at 7.9 µM; AID 1845, 2009;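 note: higher means more ethidium bromide displaced from hairpin DNA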
HCV NS3 hel inh: inhibitors of HCV NS3 helicase, primary screen, biochemical, Cy5 molecular beacon fluorescence. AID 1800, 2009. 290,000 compounds, 0.56% hits. inhibition, % at 10.9 µM. NS3 helicase DNA unwinding. Hepatitis C virus NS3 helicase;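 active = inhibition above the mean of all tested compounds plus 3 SD, set per campaign, cut at about 35% in these data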
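assay system = NS3 helicase fragment of HCV | buffer or medium = MOPS pH 6.5, MgCl2, DTT, Tween20, BSA | timing = 60 min unwinding reaction at 25 °C after ATP addition | signal = Cy5 beacon fluorescence read at start and 1 h | read-out basis = % inhibition of unwinding | control set = low DMSO, high thioflavine S at 110 µM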
MEKK2mut PB1 HTS: MEK5 binding signal on mutant MEKK2 PB1, primary screen, biochemical, multiplex bead flow cytometry, Alexa488-MEK5. Alexa488-MEK5 binding to MEKK2 mutant. 290,000 compounds, 0.35% hits. percent response, % at 10 µM; in the data active = percent response above about 24%, passing the limit was not always enough
MEKK3 PB1 HTS: modulators of MEKK3-MEK5 PB1 binding, primary screen, biochemical, wildtype MEKK3, multiplex bead flow cytometry, Alexa488-MEK5; 290,000 compounds, 1.4% hits; binding response (% of control), % at 10 µM; bead-based flow cytometry, Alexa488-MEK5 binding to MEKK3; actives lie on both sides; 0 = blocked by unlabeled MEK5, 100 = vehicle; AID 1529, 2009; Mitogen-activated protein kinase kinase kinase 3 (Homo sapiens), Q99759;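 active = binding response more than 3 SD above or below the average of its plate-row segment, actives on both sides; inconclusive = wells at one plate position flagged as instrument error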;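 note: Alexa488 bead fluorescence after subtracting the streptavidin-only scavenger bead signal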
Target sequence (Q99759 whole entry, looked up): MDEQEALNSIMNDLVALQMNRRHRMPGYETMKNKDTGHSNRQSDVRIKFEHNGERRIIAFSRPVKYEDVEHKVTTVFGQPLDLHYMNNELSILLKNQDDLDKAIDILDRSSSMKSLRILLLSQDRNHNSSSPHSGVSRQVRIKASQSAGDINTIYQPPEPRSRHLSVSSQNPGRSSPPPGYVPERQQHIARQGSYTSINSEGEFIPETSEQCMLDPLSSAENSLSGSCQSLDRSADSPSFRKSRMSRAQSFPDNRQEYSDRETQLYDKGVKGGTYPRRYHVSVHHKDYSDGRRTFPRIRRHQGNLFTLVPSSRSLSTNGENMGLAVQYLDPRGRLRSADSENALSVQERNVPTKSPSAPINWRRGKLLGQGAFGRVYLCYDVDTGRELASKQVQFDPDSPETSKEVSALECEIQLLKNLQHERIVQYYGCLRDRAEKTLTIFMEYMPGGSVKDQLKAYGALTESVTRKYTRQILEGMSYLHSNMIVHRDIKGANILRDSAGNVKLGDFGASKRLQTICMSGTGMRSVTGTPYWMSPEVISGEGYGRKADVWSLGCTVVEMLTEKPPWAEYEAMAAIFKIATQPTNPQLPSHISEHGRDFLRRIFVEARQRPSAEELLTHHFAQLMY
T cruzi inh: inhibitors of intracellular T. cruzi growth, primary screen, luminescence, NIH3T3 host cells | T. cruzi beta-gal in NIH3T3, 90 h | inhibition, % (concentration not given with the values) | 300,000 compounds, 1.4% hits;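 active = mean inhibition across valid replicates above about 55%, limit read from the data; inconclusive = mean below that limit but half or more replicates reach it; inactive = mean below it, under half of replicates reach it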;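 note: signal also drops with host cell toxicity which is not excluded here; higher percent means less beta-gal luminescence so fewer parasites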
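Test system: β-gal T. cruzi (Tulahuen C4) inside NIH/3T3 cells / Quantity: 5,000 cells/well / Measured by: luminescence from GalScreen with 0.05% NP40, read after 60 min / Medium: DMEM plus 2% FBS / Measure: parasite load inhibition, % / Reagent: Tulahuen C4 trypomastigotes, 5000/well / Schedule: co-culture of at least 90 h after 3 h attachment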
NS3 hel confirm: HCV NS3 helicase inhibitors, retest, confirmation, biochemical, Cy5 molecular beacon fluorescence, triplicate; 1,600 compounds, 31% hits; NS3 helicase DNA unwinding; inhibition, % at 10.9 µM; shares compounds with HCV NS3 hel inh;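 active = inhibition above the mean of all tested compounds plus 3 SD, cutoff set per campaign, cut at about 36% in these data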
DNA FID counter-2: compounds displacing fluorescent DNA intercalator, artefact control for HCV NS3 helicase inhibitor project, biochemical, FID fluorescence, triplicate; 1,600 compounds, 4% hits; AID 1945, 2009; inhibition, % at 7.9 µM; DNA fluorescent intercalator displacement; shares compounds with HCV NS3 hel inh;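 note: higher means more displacement of ethidium bromide from the DNA hairpin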
Of the large screens only hits and unclear results are named; the others gave an inactive call (follow-up assays come after a bar, where shown). Cut-off read from the data, not from the text of the source, unless noted: active = inhibition above about 37%; inactive = the rest.

O=C1NC(=O)C(=Cc2ccc(Sc3ccccc3)o2)C(=O)N1	none
Cc1ccc(-c2nc(N(C)C3CCN(C)CC3)c3ccccc3n2)cc1	DNA FID counter-1 68.8, HCV NS3 hel inh 37.9, T cruzi inh inconclusive | NS3 hel confirm inactive | DNA FID counter-2 84.1
O=C1NC(=O)N(c2ccc(Cl)cc2)C(=O)/C1=C\c1ccc(Sc2nc3ccccc3[nH]2)o1	HCV NS3 hel inh 43.8 | NS3 hel confirm 75.8 | DNA FID counter-2 inactive
Cc1ccc(N2C(=O)/C(=C/c3ccc(CN(CCC#N)S(C)(=O)=O)o3)C(=O)NC2=S)cc1C	HCV NS3 hel inh 44.1 | NS3 hel confirm 65.6 | DNA FID counter-2 inactive
CN1CCC(N(C)c2ncnc3ccc(Br)cc23)CC1	none (no result: T cruzi inh)
Cc1c(OC(=O)N(C)C)ccc2c1O/C(=C\c1ccco1)C2=O	HCV NS3 hel inh 59.2 | NS3 hel confirm inactive | DNA FID counter-2 inactive

Screening data (PubChem)
